Data on three compounds can be found in ChEMBL document CHEMBL1154352, “Toll-like receptor 7 selective synthetic oligoribonucleotide agonists: synthesis and structure-activity relationship studies” (J Med Chem, 2009).

Structures are written as SMILES. Active and inactive are the calls of the source. The rule behind the calls is not given here.

In data set [1] the target is Toll-like receptor 3 (Homo sapiens) (UniProt O15455). The data set is described as follows: Activation of human TLR3 expressed in HEK293 assessed as induction of NF-kappaB activity reporter gene assay. It is filed as cell-based.
Chain of Toll-like receptor 3 (Homo sapiens) (O15455 whole entry): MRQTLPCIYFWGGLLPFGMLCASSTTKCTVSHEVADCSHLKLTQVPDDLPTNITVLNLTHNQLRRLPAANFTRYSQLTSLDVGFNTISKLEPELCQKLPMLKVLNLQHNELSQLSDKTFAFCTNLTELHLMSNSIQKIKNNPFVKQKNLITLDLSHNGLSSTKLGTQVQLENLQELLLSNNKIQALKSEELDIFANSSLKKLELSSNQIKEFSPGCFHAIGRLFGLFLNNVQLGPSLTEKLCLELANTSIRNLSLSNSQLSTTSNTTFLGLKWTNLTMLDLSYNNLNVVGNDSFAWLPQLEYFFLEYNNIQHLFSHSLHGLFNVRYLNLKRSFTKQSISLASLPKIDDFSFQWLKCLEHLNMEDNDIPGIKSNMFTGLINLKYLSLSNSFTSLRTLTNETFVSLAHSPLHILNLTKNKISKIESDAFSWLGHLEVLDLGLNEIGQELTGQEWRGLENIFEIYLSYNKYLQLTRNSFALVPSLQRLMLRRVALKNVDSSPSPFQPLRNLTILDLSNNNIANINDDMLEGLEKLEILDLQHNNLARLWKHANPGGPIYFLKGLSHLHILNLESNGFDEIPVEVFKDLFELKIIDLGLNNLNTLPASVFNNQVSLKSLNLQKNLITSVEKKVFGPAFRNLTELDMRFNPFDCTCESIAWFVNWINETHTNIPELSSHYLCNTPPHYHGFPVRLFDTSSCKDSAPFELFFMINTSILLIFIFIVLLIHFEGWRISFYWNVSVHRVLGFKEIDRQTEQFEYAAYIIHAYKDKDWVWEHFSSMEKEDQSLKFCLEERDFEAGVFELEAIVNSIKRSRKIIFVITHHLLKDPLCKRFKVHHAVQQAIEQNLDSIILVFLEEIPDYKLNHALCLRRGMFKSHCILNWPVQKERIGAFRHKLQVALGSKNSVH
In data set [2] the target is T1, Toll-like receptor 7 (Homo sapiens) (UniProt Q9NYK1).
T1 sequence (whole entry): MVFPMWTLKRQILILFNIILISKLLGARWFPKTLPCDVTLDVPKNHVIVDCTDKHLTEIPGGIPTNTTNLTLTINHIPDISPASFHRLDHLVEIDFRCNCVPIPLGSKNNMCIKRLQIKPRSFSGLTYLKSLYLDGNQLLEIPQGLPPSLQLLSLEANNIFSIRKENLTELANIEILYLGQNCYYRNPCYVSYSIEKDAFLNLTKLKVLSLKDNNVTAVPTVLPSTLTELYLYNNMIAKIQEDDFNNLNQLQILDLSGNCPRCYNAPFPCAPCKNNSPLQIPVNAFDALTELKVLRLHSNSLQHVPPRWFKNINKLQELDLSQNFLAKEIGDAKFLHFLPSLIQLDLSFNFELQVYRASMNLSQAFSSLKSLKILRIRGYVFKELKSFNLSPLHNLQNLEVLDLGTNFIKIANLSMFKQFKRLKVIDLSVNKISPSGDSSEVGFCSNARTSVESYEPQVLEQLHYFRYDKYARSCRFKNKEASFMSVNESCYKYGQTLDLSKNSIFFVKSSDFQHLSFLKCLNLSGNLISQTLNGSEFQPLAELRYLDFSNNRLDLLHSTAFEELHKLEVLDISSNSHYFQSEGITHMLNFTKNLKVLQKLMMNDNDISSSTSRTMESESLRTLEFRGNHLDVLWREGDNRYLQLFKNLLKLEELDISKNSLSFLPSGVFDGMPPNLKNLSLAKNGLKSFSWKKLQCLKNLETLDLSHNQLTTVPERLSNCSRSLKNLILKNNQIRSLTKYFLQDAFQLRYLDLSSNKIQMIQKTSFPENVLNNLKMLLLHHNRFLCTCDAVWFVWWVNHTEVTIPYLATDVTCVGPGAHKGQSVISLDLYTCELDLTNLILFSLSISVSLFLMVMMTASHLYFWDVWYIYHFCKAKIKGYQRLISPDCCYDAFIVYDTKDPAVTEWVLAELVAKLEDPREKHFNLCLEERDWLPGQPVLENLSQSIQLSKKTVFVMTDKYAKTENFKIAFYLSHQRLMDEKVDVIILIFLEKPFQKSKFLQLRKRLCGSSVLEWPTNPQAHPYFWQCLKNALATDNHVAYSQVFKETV
The data set can be described thus: Activation of human TLR7 expressed in HEK293XL assessed as fold induction of NF-kappaB activity at 50 ug/ml after 18 hrs by reporter gene assay relative to control. The procedure, abridged:
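HEK293 cells stably expressing human TLR7 or TLR8, transiently transfected with SEAP reporter plasmid; medium replaced, SIMRA compounds added, 18 h incubation. Supernatant SEAP measured by QuantiBlue; expressed as fold increase in NF-κB activity over PBS control. Tabulated data at 50 μg/mL, representative of three independent experiments.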
(Reporter assays use an easily measured gene product as a stand-in for the process of interest.)

The species named for a further data set is Homo sapiens. The data set is described as follows: Ratio of human TLR7 activity to human TLR8 activity. The procedure, abridged: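 TLR7/TLR8 ratio computed from fold NF-κB (SEAP reporter) activation in HEK293 cells stably expressing human TLR7 versus TLR8, compounds at 50 μg/mL, 18 h exposure; representative of three independent experiments.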
A short description of data set [3]: Metabolic stability in human serum assessed as full length product remaining after 10 mins by HPLC. It is filed as ADME, cell-free. The following applies: read-out: Stability. The procedure, abridged:
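About 0.5 A260 units compound in 1% human serum in PBS, 37 °C; aliquot taken at 10 min, analysed by anion-exchange HPLC for percent intact full-length product.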

Take `Nc1ccn([C@@H]2O[C@H](COP(=O)(S)O[C@H]3[C@@H](O)[C@H](n4cnc5c(N)ncnc54)O[C@@H]3COP(=O)(S)O[C@H]3[C@@H](O)[C@H](n4cnc5c(N)ncnc54)O[C@@H]3CO)[C@@H](OP(=O)(S)OC[C@H]3O[C@@H](n4ccc(=O)[nH]c4=O)[C@H](O)[C@@H]3OP(=O)(S)OC[C@H]3O[C@@H](n4ccc5c(=O)[nH]c(N)nc54)[C@H](O)[C@@H]3OP(=O)(S)OC[C@H]3O[C@@H](n4cnc5c(N)ncnc54)[C@H](O)[C@@H]3OP(=O)(S)OC[C@H]3O[C@@H](n4ccc(N)nc4=O)[C@H](O)[C@@H]3OP(=O)(S)OC[C@H]3O[C@@H](n4ccc5c(=O)[nH]c(N)nc54)[C@H](O)[C@@H]3OP(=O)(S)OC[C@H]3O[C@@H](n4ccc(N)nc4=O)[C@H](O)[C@@H]3OP(=O)(S)OC[C@H]3O[C@@H](n4ccc(=O)[nH]c4=O)[C@H](O)[C@@H]3OP(=O)(S)OC[C@H]3O[C@@H](n4ccc5c(=O)[nH]c(N)nc54)[C@H](O)[C@@H]3OP(=O)(S)OCC(O)COP(=O)(S)O[C@H]3[C@@H](O)[C@H](n4ccc5c(=O)[nH]c(N)nc54)O[C@@H]3COP(=O)(S)O[C@H]3[C@@H](O)[C@H](n4ccc(=O)[nH]c4=O)O[C@@H]3COP(=O)(S)O[C@H]3[C@@H](O)[C@H](n4ccc(N)nc4=O)O[C@@H]3COP(=O)(S)O[C@H]3[C@@H](O)[C@H](n4ccc5c(=O)[nH]c(N)nc54)O[C@@H]3COP(=O)(S)O[C@H]3[C@@H](O)[C@H](n4ccc(N)nc4=O)O[C@@H]3COP(=O)(S)O[C@H]3[C@@H](O)[C@H](n4cnc5c(N)ncnc54)O[C@@H]3COP(=O)(S)O[C@H]3[C@@H](O)[C@H](n4ccc5c(=O)[nH]c(N)nc54)O[C@@H]3COP(=O)(S)O[C@H]3[C@@H](O)[C@H](n4ccc(=O)[nH]c4=O)O[C@@H]3COP(=O)(S)O[C@H]3[C@@H](O)[C@H](n4ccc(N)nc4=O)O[C@@H]3COP(=O)(S)O[C@H]3[C@@H](O)[C@H](n4cnc5c(N)ncnc54)O[C@@H]3COP(=O)(S)O[C@H]3[C@@H](O)[C@H](n4cnc5c(N)ncnc54)O[C@@H]3CO)[C@H]2O)c(=O)n1` (some centres not stated): the result in data set [1] was inactive. The fold change (FC) in data set [2] is 18.4. Also, in the data set listed under Homo sapiens, the Ratio is 46. Further, the remaining at 10 min in data set [3] came out at 84%.

On to `Nc1ccn([C@@H]2O[C@H](COP(=O)(S)O[C@H]3[C@@H](O)[C@H](n4ccc5c(=O)[nH]c(N)nc54)O[C@@H]3COP(=O)(S)O[C@H]3[C@@H](O)[C@H](n4cnc5c(N)ncnc54)O[C@@H]3COP(=O)(S)O[C@H]3[C@@H](O)[C@H](n4cnc5c(N)ncnc54)O[C@@H]3COP(=O)(S)O[C@H]3[C@@H](O)[C@H](n4ccc5c(=O)[nH]c(N)nc54)O[C@@H]3COP(=O)(S)O[C@H]3[C@@H](O)[C@H](n4ccc(=O)[nH]c4=O)O[C@@H]3COP(=O)(S)O[C@H]3[C@@H](O)[C@H](n4ccc(=O)[nH]c4=O)O[C@@H]3COP(=O)(S)O[C@H]3[C@@H](O)[C@H](n4cnc5c(N)ncnc54)O[C@@H]3COP(=O)(S)O[C@H]3[C@@H](O)[C@H](n4cnc5c(N)ncnc54)O[C@@H]3CO)[C@@H](OP(=O)(S)OC[C@H]3O[C@@H](n4ccc(=O)[nH]c4=O)[C@H](O)[C@@H]3OP(=O)(S)OC[C@H]3O[C@@H](n4ccc(=O)[nH]c4=O)[C@H](O)[C@@H]3OP(=O)(S)OCC(O)COP(=O)(S)O[C@H]3[C@@H](O)[C@H](n4ccc(=O)[nH]c4=O)O[C@@H]3COP(=O)(S)O[C@H]3[C@@H](O)[C@H](n4ccc(=O)[nH]c4=O)O[C@@H]3COP(=O)(S)O[C@H]3[C@@H](O)[C@H](n4ccc(N)nc4=O)O[C@@H]3COP(=O)(S)O[C@H]3[C@@H](O)[C@H](n4ccc5c(=O)[nH]c(N)nc54)O[C@@H]3COP(=O)(S)O[C@H]3[C@@H](O)[C@H](n4cnc5c(N)ncnc54)O[C@@H]3COP(=O)(S)O[C@H]3[C@@H](O)[C@H](n4cnc5c(N)ncnc54)O[C@@H]3COP(=O)(S)O[C@H]3[C@@H](O)[C@H](n4ccc5c(=O)[nH]c(N)nc54)O[C@@H]3COP(=O)(S)O[C@H]3[C@@H](O)[C@H](n4ccc(=O)[nH]c4=O)O[C@@H]3COP(=O)(S)O[C@H]3[C@@H](O)[C@H](n4ccc(=O)[nH]c4=O)O[C@@H]3COP(=O)(S)O[C@H]3[C@@H](O)[C@H](n4cnc5c(N)ncnc54)O[C@@H]3COP(=O)(S)O[C@H]3[C@@H](O)[C@H](n4cnc5c(N)ncnc54)O[C@@H]3CO)[C@H]2O)c(=O)n1` (some centres not stated), for which the result in data set [1] was inactive. The fold change (FC) in data set [2] was 25. The Ratio in the data set filed under Homo sapiens was found to be 15.6. Also, in data set [3], the remaining at 10 min was 83%.

Turning to `Nc1ccn([C@@H]2O[C@H](COP(=O)(S)O[C@H]3[C@@H](O)[C@H](n4cnc5c(N)ncnc54)O[C@@H]3CO)[C@@H](OP(=O)(S)OC[C@H]3O[C@@H](n4ccc(=O)[nH]c4=O)[C@H](O)[C@@H]3OP(=O)(S)OC[C@H]3O[C@@H](n4ccc(=O)[nH]c4=O)[C@H](O)[C@@H]3OP(=O)(S)OC[C@H]3O[C@@H](n4ccc5c(=O)[nH]c(N)nc54)[C@H](O)[C@@H]3OP(=O)(S)OC[C@H]3O[C@@H](n4cnc5c(N)ncnc54)[C@H](O)[C@@H]3OP(=O)(S)OC[C@H]3O[C@@H](n4cnc5c(N)ncnc54)[C@H](O)[C@@H]3OP(=O)(S)OC[C@H]3O[C@@H](n4ccc(N)nc4=O)[C@H](O)[C@@H]3OP(=O)(S)OC[C@H]3O[C@@H](n4ccc(=O)[nH]c4=O)[C@H](O)[C@@H]3OP(=O)(S)OC[C@H]3O[C@@H](n4ccc(=O)[nH]c4=O)[C@H](O)[C@@H]3OP(=O)(S)OC[C@H]3O[C@@H](n4ccc5c(=O)[nH]c(N)nc54)[C@H](O)[C@@H]3OP(=O)(S)OCC(O)COP(=O)(S)O[C@H]3[C@@H](O)[C@H](n4ccc5c(=O)[nH]c(N)nc54)O[C@@H]3COP(=O)(S)O[C@H]3[C@@H](O)[C@H](n4ccc(=O)[nH]c4=O)O[C@@H]3COP(=O)(S)O[C@H]3[C@@H](O)[C@H](n4ccc(=O)[nH]c4=O)O[C@@H]3COP(=O)(S)O[C@H]3[C@@H](O)[C@H](n4ccc(N)nc4=O)O[C@@H]3COP(=O)(S)O[C@H]3[C@@H](O)[C@H](n4cnc5c(N)ncnc54)O[C@@H]3COP(=O)(S)O[C@H]3[C@@H](O)[C@H](n4cnc5c(N)ncnc54)O[C@@H]3COP(=O)(S)O[C@H]3[C@@H](O)[C@H](n4ccc5c(=O)[nH]c(N)nc54)O[C@@H]3COP(=O)(S)O[C@H]3[C@@H](O)[C@H](n4ccc(=O)[nH]c4=O)O[C@@H]3COP(=O)(S)O[C@H]3[C@@H](O)[C@H](n4ccc(=O)[nH]c4=O)O[C@@H]3COP(=O)(S)O[C@H]3[C@@H](O)[C@H](n4ccc(N)nc4=O)O[C@@H]3COP(=O)(S)O[C@H]3[C@@H](O)[C@H](n4cnc5c(N)ncnc54)O[C@@H]3CO)[C@H]2O)c(=O)n1` (some centres not stated), in data set [1], the result was inactive. Besides, the fold change (FC) in data set [2] came to 14.7. The Ratio in the data set listed under Homo sapiens turned out to be 3. In data set [3], the remaining at 10 min was 84%.
